Measurements as given in ChEMBL document CHEMBL4393678, “Novel Tetrahydroquinazolinamines as Selective Histamine 3 Receptor Antagonists for the Treatment of Obesity” (J Med Chem, 2019).
Calls of active or inactive are those of the source. No cut-off for these calls is given here.

Columns and labels:
[1] = Toxicity in lean C57BL/6J mouse assessed as change in body fat mass at 10 to 20 mg/kg, po measured after 6 weeks; assay type: organism-based; conditions: in vivo, 1008 h
[2] = target: Histamine H1 receptor (Homo sapiens) (UniProt P35367); assay: Antagonist activity at H1R (unknown origin) expressed in HEK293 cells harboring luc2P/NFAT-RE plasmid at 10 uM after 6 to 8 hrs by luciferase reporter gene assay; assay type: cell-based
Outline: (§1)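 NFAT-RE luciferase assay in HEK293T cells transiently co-transfected with luc2P/NFAT-RE plasmid and receptor plasmid. Cells plated in DMEM and incubated overnight at 37 °C, 5% CO₂. Compounds and reference ligands applied for 6-8 h. Luciferase read after adding Bright-Glo substrate (1 mg/ml final).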

[3] = Half life in C57BL/6J mouse serum at 20 mg/kg, po by LC-MS/MS analysis; assay type: ADME, organism-based
Outline: (§2)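 Male C57BL/6J mice (6-8 weeks, 20 ± 5 g) fasted overnight (12-16 h) got a single 20 mg/kg oral dose as 2.5 mg/mL suspension in 1% w/v gum acacia; n=5 per time point. Serum and brain (PBS homogenate 1:6 w/v) sampled up to 24 h. Parent and demethylated metabolite quantified by LC-MS/MS after liquid-liquid extraction (C18, MRM, phenacetin internal standard; linear 0.25-200 ng/mL). Two-compartment open model fit.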

Histamine H2 receptor = Histamine H2 receptor (Homo sapiens, UniProt P25021); assay: Agonist activity at recombinant human Gs-coupled H2 receptor expressed in HEK293T cells assessed as inhibition of forskolin-stimulated cAMP accumulation at 10 uM preincubated for 10 to 15 followed by forskolin-stimulation by Glo-sensor assay relative to control; assay type: functional, cell-based; set-up: scale not given: the % may be the effect or the level left
Outline: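 HEK293T cells were transiently co-transfected with GloSensor-22F cAMP plasmid and human H2R plasmid, then held 15–18 h at 37 °C in 5% CO2. Cells were loaded with sodium luciferin (1 mg/ml) for 90 min. Agonist mode used 10 µM compound, with luminescence read directly after 10–15 min. Screening was in triplicate, scored as ≥50% change versus control.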

[4] = target: Free fatty acid receptor 1 (Homo sapiens) (UniProt O14842); assay: Agonist activity at GPR40 (unknown origin) expressed in HEK293 cells harboring luc2P/NFAT-RE plasmid at 10 uM after 6 to 8 hrs by luciferase reporter gene assay; assay type: cell-based; outline: as §1
Mus musculus [5] = assay: Anorexic effect in high fat diet-induced obese C57BL/6J mouse model assessed as reduction in cumulative food intake at 20 mg/kg, po pretreated for 30 mins followed by food addition measured after 4 hrs relative to control; assay type: functional; set-up: scale not given: the % may be the effect or the level left
Outline: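 Mice starved 12 h (8:00 am to 8:00 pm) with water available, then housed singly. Compound given orally in 5% gum acacia in normal saline; vehicle group received the same. Cumulative food intake measured over 4 h of the night phase (9:00 pm to 1:00 am), starting 30 min after dosing. Antagonism arms: imitet 5 mg/kg i.p. 30 min before compound, or α-methyl-DL-histidine 20 mg/kg i.p. 2 h before.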

Mus musculus [6] = assay: Anti-obesity activity in high fat diet-induced obese C57BL/6J mouse model assessed as change in LDL level at 10 to 20 mg/kg, po measured after 6 weeks; assay type: functional, organism-based
Outline: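 At the end of treatment (six weeks HFD, four weeks db/db), mice euthanized with avertin 350 mg/kg. Blood taken by cardiac puncture into 3.8% sodium citrate. Plasma separated at 4000 rpm and stored at -80 °C. TG, TC, HDLc and LDLc measured on a bio-analyzer.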

[7] = fCmax in C57BL/6J mouse brain by equilibrium dialysis method; assay type: ADME, tissue-based
Outline: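 Unbound brain level derived from brain concentration after 20 mg/kg oral dose, multiplied by unbound fraction from brain-homogenate equilibrium dialysis; given at Cmax and at 4 h.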

Mus musculus [8] = assay: Anorexic effect in high fat diet-induced obese C57BL/6J mouse model assessed as reduction in cumulative food intake at 10 mg/kg, po pretreated for 30 mins followed by food addition measured after 4 hrs relative to control; assay type: functional; set-up: scale not given: the % may be the effect or the level left
Outline: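 Male C57BL/6J mice on high-fat diet, starved 12 h (8 am–8 pm) with water available, housed singly. Oral dose in 5% gum acacia in normal saline, vehicle group alongside. Food given 30 min after dosing, and cumulative intake measured over the 4 h night phase (9 pm–1 am). One-way ANOVA with Newman-Keuls test.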

[9] = target: Histamine H1 receptor (Homo sapiens) (UniProt P35367); assay: Agonist activity at H1R (unknown origin) expressed in HEK293 cells harboring luc2P/NFAT-RE plasmid at 10 uM after 6 to 8 hrs by luciferase reporter gene assay; assay type: cell-based; outline: as §1
[10] = Half life in C57BL/6J mouse serum assessed as 4-(2-Amino-8-methyl-5,6,7,8-tetrahydroquinazolin-4-yl)phenol level at 20 mg/kg, po by LC-MS/MS analysis; assay type: ADME, organism-based; conditions: in vivo; outline: as §2
[11] = target: Voltage-gated inwardly rectifying potassium channel KCNH2 (Homo sapiens, UniProt Q12809); assay: Inhibition of tracer Red binding to human ERG expressed in membranes up to 10 uM after 3 hrs by fluorescence polarization assay
[12] = target: T1, D(4) dopamine receptor (Homo sapiens) (UniProt P21917); assay: Antagonist activity at D4 receptor (unknown origin)
T1 sequence (whole entry): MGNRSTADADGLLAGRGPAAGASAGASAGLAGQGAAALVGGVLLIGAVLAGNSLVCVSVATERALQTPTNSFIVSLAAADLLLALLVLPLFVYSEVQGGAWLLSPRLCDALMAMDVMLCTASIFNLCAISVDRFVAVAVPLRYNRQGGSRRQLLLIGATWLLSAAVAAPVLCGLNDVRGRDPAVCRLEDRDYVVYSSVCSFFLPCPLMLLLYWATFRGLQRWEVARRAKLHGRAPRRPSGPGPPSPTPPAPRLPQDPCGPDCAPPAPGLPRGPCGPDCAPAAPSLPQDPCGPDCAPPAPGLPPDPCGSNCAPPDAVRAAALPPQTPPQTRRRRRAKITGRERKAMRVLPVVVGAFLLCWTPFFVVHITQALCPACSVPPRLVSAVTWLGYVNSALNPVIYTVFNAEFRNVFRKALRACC

Mus musculus [13] = assay: Anti-obesity activity in 16 hrs fasted db/db-induced obese C57BL/6J mouse model assessed as change in blood total cholesterol level at 20 mg/kg, po measured after 6 weeks; assay type: functional, organism-based
Mus musculus [14] = assay: Anti-obesity activity in 16 hrs fasted high fat diet-induced obese C57BL/6J mouse model assessed as change in blood glucose level at 10 to 20 mg/kg, po treated prior to glucose addition measured after 15 to 120 mins by IPGTT; assay type: functional, organism-based
Outline: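 Mice fasted 16 h; baseline tail-vein glucose read by glucometer. Glucose given i.p. at 2 g/kg (C57BL/6J) or 1 g/kg (db/db).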

Chain of Histamine H1 receptor (Homo sapiens) (P35367 whole entry): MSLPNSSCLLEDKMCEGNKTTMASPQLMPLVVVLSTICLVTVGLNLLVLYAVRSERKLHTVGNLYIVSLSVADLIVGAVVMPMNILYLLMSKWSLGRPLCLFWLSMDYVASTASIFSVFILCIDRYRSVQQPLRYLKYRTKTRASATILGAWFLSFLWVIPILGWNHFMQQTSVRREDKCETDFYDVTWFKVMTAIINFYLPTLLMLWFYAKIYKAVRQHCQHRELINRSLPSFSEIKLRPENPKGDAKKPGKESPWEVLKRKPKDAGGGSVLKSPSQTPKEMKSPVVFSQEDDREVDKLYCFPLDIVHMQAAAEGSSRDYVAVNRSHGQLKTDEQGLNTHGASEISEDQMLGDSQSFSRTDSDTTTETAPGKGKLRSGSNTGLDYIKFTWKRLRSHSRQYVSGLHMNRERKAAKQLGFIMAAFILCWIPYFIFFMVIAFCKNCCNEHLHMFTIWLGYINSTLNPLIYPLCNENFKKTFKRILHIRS
Chain of Free fatty acid receptor 1 (Homo sapiens) (O14842 whole entry): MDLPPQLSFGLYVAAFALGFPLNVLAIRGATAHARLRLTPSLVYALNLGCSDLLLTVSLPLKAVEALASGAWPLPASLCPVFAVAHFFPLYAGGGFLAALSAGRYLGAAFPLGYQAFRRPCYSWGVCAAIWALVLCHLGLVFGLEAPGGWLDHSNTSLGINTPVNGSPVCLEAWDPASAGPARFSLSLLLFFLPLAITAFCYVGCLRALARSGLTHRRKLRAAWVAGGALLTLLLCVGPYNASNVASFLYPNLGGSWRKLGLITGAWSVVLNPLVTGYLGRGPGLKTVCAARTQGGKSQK
Chain of Histamine H2 receptor (P25021 whole entry): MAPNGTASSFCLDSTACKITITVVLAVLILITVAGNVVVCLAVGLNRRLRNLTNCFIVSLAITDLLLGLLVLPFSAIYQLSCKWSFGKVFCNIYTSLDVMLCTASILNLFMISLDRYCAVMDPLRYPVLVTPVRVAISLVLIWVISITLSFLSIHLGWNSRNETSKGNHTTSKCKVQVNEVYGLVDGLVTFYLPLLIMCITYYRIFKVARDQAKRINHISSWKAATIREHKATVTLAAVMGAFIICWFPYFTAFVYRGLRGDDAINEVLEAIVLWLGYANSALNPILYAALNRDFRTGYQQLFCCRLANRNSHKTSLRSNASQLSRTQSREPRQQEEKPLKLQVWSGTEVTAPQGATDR
Chain of Voltage-gated inwardly rectifying potassium channel KCNH2 (Q12809 whole entry): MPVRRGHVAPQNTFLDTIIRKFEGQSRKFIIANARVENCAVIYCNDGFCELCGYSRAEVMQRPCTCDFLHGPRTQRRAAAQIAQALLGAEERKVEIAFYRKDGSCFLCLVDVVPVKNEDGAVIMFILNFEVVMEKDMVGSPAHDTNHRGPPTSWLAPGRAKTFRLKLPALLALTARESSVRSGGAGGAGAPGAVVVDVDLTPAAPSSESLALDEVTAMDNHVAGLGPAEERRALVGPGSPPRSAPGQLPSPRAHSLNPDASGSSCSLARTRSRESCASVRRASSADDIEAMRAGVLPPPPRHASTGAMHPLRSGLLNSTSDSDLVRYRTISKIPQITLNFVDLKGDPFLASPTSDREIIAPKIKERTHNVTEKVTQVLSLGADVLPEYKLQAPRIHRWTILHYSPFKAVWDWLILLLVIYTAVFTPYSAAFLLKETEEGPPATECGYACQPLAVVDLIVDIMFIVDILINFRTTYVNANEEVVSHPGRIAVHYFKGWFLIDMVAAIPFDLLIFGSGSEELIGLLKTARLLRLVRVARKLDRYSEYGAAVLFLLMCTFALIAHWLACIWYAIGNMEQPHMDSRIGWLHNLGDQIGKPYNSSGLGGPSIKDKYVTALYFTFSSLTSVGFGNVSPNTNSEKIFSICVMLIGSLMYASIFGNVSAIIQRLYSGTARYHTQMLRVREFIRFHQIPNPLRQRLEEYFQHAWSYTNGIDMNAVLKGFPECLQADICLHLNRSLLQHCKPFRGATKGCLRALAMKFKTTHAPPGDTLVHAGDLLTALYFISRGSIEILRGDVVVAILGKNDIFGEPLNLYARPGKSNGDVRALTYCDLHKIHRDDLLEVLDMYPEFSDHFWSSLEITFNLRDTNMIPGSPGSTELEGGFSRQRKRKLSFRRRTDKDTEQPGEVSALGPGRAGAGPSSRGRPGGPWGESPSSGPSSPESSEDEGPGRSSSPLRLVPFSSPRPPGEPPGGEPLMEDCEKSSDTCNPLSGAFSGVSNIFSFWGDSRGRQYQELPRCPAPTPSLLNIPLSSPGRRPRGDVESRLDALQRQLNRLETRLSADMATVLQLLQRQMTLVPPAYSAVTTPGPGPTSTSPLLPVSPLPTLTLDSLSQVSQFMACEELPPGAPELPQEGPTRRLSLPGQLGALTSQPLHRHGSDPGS

## COc1ccc(-c2nc(N)nc3c2CCCC3C)cc1 (racemic)
[1]
  Activity: Non-Toxic
[2]
  inhibition: inactive
[3]
  half-life: 1.9 h
Histamine H2 receptor
  Activity: < 50%
[4]
  Activity: inactive
Mus musculus [5]
  Activity: 28%
Mus musculus [6]
  Activity: inactive
[7]
  fCmax: 334.7 nM
Mus musculus [8]
  Activity: 26%
[9]
  Activity: inactive
[10]
  t1/2: 2.1 h
[11]
  inhibition (INH): Not Active
[12]
  inhibition: inactive
Mus musculus [13]
  Activity: inactive
Mus musculus [14]
  Activity: inactive
